# Test results taken from ChEMBL document CHEMBL1121590, “Synthesis and enzymatic and inotropic activity of some new 8-substituted and 6,8-disubstituted derivatives of adenosine cyclic 3',5'-monophosphate” (J Med Chem, 1980).
# Calls of active or inactive are those of the source. The rule behind the calls is not given here.
# Columns and labels:
# [1] = Inhibition of cAMP phosphodiesterase preparation from rabbit lung at a substrate concentration of 0.14 uM
# Canis familiaris [2] = experiment: Change in heart rate (beats/min) in anesthetized dog; type: functional, Canis lupus familiaris
# In short: (§1)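 Adult mongrel dogs of either sex, induced with sodium methohexital and maintained on methoxyflurane, breathing spontaneously at 37 ± 1 °C. The right atrium was electrically paced, and the pacer was switched off periodically to obtain spontaneous rate. Dose was 3.1 mg/kg iv via the femoral vein. Catheter-tip transducers recorded aortic and LV pressure; LV dP/dt max indexed contractility. BP and rate were taken at the time of maximal % change in dP/dt max. 1–4 dogs were used per compound.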
# Canis familiaris [3] = experiment: Evaluated for dP/dt max in anesthetized dogs; type: functional, Canis lupus familiaris
# In short: as §1
# Canis familiaris [4] = experiment: Inotropic change in blood pressure (systolic/diastolic mmHg) in anesthetized dog; 2/-5; type: functional, organism-based; settings: Canis lupus familiaris; Artery
# In short: as §1
# Phosphodiesterase 4 = Phosphodiesterase 4 (Homo sapiens, UniProt P27815+Q08499+Q07343+Q08493); settings: Oryctolagus cuniculus; Kidney
# Canis familiaris [5] = experiment: Inotropic change in blood pressure (systolic/diastolic mmHg) in anesthetized dog; 6/-19; type: functional, organism-based; settings: Canis lupus familiaris; Artery
# In short: as §1
# Canis familiaris [6] = experiment: Inotropic change in blood pressure (systolic/diastolic mmHg) in anesthetized dog; -8/-25; type: functional, organism-based; settings: Canis lupus familiaris; Artery
# In short: as §1
# Canis familiaris [7] = experiment: Inotropic change in blood pressure (systolic/diastolic mmHg) in anesthetized dog; 0/-6; type: functional, Canis lupus familiaris, Artery
# In short: as §1
# Canis familiaris [8] = experiment: Inotropic change in blood pressure (systolic/diastolic mmHg) in anesthetized dog; -4/-9; type: functional, organism-based; settings: Canis lupus familiaris; Artery
# In short: as §1
# Canis familiaris [9] = experiment: Inotropic change in blood pressure (systolic/diastolic mmHg) in anesthetized dog; -6/-22; type: functional, organism-based; settings: Canis lupus familiaris; Artery
# In short: as §1
Compound,I50 [1] [µM],Hydrolysis (Phosphodiesterase 4),Change (Canis familiaris [2]) [beats/min],Change (Canis familiaris [3]) [%],Change (Canis familiaris [4]),Change (Canis familiaris [5]),Change (Canis familiaris [6]),Change (Canis familiaris [7]) [%],Change (Canis familiaris [8]),Change (Canis familiaris [9])
CN(C)c1ncnc2c1nc(SCc1ccccc1)n2[C@@H]1O[C@@H]2COP(=O)(O)O[C@H]2[C@H]1O,–,< 0.05,15,61,–,–,inactive,–,–,–
CNc1ncnc2c1nc(SCc1ccccc1)n2[C@@H]1O[C@@H]2COP(=O)(O)O[C@H]2[C@H]1O,120,< 0.05,0,71,–,–,–,0,–,–
CCN(CC)c1ncnc2c1nc(SCc1ccccc1)n2[C@@H]1O[C@@H]2COP(=O)(O)O[C@H]2[C@H]1O,3.6,< 0.05,5,45,–,–,–,–,inactive,–
CCNc1ncnc2c1nc(SCc1ccccc1)n2[C@@H]1O[C@@H]2COP(=O)(O)O[C@H]2[C@H]1O,2.5,< 0.05,10,80,–,–,–,–,–,inactive

# Further lines, with some results ahead:
I50 [1] [µM],Hydrolysis (Phosphodiesterase 4),Compound,Change (Canis familiaris [2]) [beats/min],Change (Canis familiaris [3]) [%],Change (Canis familiaris [4]),Change (Canis familiaris [5]),Change (Canis familiaris [6]),Change (Canis familiaris [7]) [%],Change (Canis familiaris [8]),Change (Canis familiaris [9])
20,< 0.05,CCCCNc1ncnc2c1nc(SCc1ccccc1)n2[C@@H]1O[C@@H]2COP(=O)(O)O[C@H]2[C@H]1O,0,84,inactive,–,–,–,–,–
3.6,< 0.05,CCCNc1ncnc2c1nc(SCc1ccccc1)n2[C@@H]1O[C@@H]2COP(=O)(O)O[C@H]2[C@H]1O,24,127,–,inactive,–,–,–,–
